Results published in ChEMBL document CHEMBL1759935, “Pharmacokinetic optimisation of novel indole-2-carboxamide cannabinoid CB1 antagonists” (Bioorg Med Chem Lett, 2011).

How the values were obtained:
[1] = Intrinsic clearance in mouse liver microsomes in presence of NADPH; type: ADME, Microsome
How it was run: (§1)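 P450 pathway: compound depletion in duplicate time-course incubations of microsomes at 0.5 mg protein/mL with 1 mM NADPH, pH 7.4. Liver microsomes prepared in-house; small intestinal microsomes purchased. Loss measured by LC–MS/MS; CL_int expressed per mg microsomal protein.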

[2] = Bioavailability in rat; type: ADME, organism-based; details: in vivo
[3] = Intrinsic clearance in dog gut microsomes in presence of NADPH; type: ADME, Canis lupus familiaris, Microsome; how it was run: as §1
[4] = Intrinsic clearance in rat gut microsomes in presence of UGT; type: ADME, Microsome
How it was run: (§2)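 UGT pathway: compound loss in duplicate time-course incubations of liver (prepared in-house) or small intestinal microsomes at 0.5 mg protein/mL, with 2 mM UDPGA, alamethicin and 1 mM MgCl₂ at pH 7.1. Detection by LC–MS/MS; CL_int expressed per mg microsomal protein.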

[5] = Intrinsic clearance in mouse liver microsomes in presence of UGT; type: ADME, Microsome; how it was run: as §2
Rattus norvegicus = species: Rattus norvegicus; assay: Clearance in rat; type: ADME, organism-based; details: in vivo
[6] = Intrinsic clearance in dog gut microsomes in presence of UGT; type: ADME, Canis lupus familiaris, Microsome; how it was run: as §2
[7] = Intrinsic clearance in rat liver microsomes in presence of NADPH; type: ADME, Microsome; how it was run: as §1
[8] = Intrinsic clearance in dog liver microsomes in presence of NADPH; type: ADME, Canis lupus familiaris, Microsome; how it was run: as §1
[9] = Intrinsic clearance in human gut microsomes in presence of UGT; type: ADME, Microsome
How it was run: (§3)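 UGT pathway: human gut or liver microsomes at 0.5 mg protein/mL with 2 mM UDPGA, alamethicin and 1 mM MgCl2, pH 7.1. Compound depletion measured by LC–MS/MS in duplicate time-course incubations; intrinsic clearance expressed per mg protein.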

[10] = Intrinsic clearance in rat gut microsomes in presence of NADPH; type: ADME, Microsome; how it was run: as §1
Mus musculus [11] = species: Mus musculus; assay: Clearance in mouse; type: ADME, organism-based; details: in vivo
[12] = Intrinsic clearance in mouse gut microsomes in presence of NADPH; type: ADME, Microsome; how it was run: as §1
Canis familiaris = species: Canis familiaris; assay: Clearance in dog; type: ADME, organism-based, Canis lupus familiaris; details: in vivo
[13] = Bioavailability in mouse; type: ADME, organism-based; details: in vivo
Mus musculus [14] = assay: Inhibition of WIN55212-2-induced hypothermia in po dosed mouse assessed as change in rectal temperature administered 15 mins before WIN55212-2 challenge measured after 75 mins; type: functional; details: read-out: ID50 (the source's name)
How it was run: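 Antagonist or vehicle (5% mulgofen in saline, 10 mL/kg) given orally 75 min before rectal temperature reading. WIN 55,212-2 mesylate (10 mL/kg) given sc 60 min before the reading, at its time of maximal hypothermia. Metal probe with vaseline inserted about 1.5 cm; highest temperature stable for 10 s recorded. ID50 reported with confidence interval.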

[15] = Bioavailability in dog; type: ADME, organism-based, Canis lupus familiaris; details: in vivo
[16] = Intrinsic clearance in mouse gut microsomes in presence of UGT; type: ADME, Microsome; how it was run: as §2
[17] = Intrinsic clearance in dog liver microsomes in presence of UGT; type: ADME, Canis lupus familiaris, Microsome; how it was run: as §2
[18] = Intrinsic clearance in human liver microsomes in presence of UGT; type: ADME, Microsome; how it was run: as §3
[19] = Intrinsic clearance in rat liver microsomes in presence of UGT; type: ADME, Microsome; how it was run: as §2
[20] = Intrinsic clearance in human liver microsomes in presence of NADPH; type: ADME, Microsome
How it was run: (§4)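 Pooled human microsomes (gut or liver) at 0.5 mg protein/mL with 1 mM NADPH, pH 7.4 (P450 pathway). Compound loss followed by LC–MS/MS in duplicate time-course incubations; intrinsic clearance given per mg protein.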

[21] = Intrinsic clearance in human gut microsomes in presence of NADPH; type: ADME, Microsome; how it was run: as §4
Cannabinoid receptor 1 [22] = molecular target: T1, Cannabinoid receptor 1 (Homo sapiens, UniProt P21554); assay: biochemical; type: cell-based, CHO
T1 sequence (P21554 whole entry): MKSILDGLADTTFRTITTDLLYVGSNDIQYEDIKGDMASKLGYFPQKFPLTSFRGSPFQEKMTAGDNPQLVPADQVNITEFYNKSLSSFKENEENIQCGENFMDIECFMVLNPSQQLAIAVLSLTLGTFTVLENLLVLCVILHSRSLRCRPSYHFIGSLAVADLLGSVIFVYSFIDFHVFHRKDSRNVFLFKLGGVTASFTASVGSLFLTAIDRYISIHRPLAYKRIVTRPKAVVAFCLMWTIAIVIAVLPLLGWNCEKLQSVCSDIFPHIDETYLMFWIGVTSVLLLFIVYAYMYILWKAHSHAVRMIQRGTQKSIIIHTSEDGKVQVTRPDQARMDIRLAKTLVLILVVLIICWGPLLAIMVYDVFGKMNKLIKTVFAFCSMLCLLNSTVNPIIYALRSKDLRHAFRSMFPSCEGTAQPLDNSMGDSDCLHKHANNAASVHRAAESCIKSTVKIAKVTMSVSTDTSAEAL

Cannabinoid receptor 1 [23] = molecular target: T1, Cannabinoid receptor 1; assay: Antagonist activity against human CB1 receptor; type: functional
Cannabinoid receptor 2 = Cannabinoid receptor 2 (Homo sapiens, UniProt P34972); assay: Displacement of [3H]CP55940 from human recombinant CB2 receptor expressed in Sf9 cells
Sequence of Cannabinoid receptor 2 (P34972 whole entry): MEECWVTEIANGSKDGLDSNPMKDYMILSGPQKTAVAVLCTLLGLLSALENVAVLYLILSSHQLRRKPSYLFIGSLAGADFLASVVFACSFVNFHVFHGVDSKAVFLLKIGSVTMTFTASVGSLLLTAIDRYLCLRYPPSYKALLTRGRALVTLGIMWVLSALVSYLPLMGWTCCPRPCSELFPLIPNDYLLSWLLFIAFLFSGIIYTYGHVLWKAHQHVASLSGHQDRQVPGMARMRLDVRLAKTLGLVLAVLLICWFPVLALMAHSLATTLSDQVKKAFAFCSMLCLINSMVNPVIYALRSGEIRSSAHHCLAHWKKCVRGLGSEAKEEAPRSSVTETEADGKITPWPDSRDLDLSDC
How it was run: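 Competition binding against [3H]CP55,940 on membranes from Sf9 cells expressing recombinant human CB2 receptor; run at least in duplicate.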

clinical = details: human, in vivo
Homo sapiens = species: Homo sapiens; assay: Clearance in human; type: ADME, organism-based; details: in vivo

`Cc1ccc(C(F)(F)F)cc1Cn1c(C(=O)NCCC(C)(C)O)cc2cc(C#N)ccc21` showed a microsomal CLint [1] of 33 µL/min/mg, a bioavailability [2] of 2% and a microsomal CLint [3] of less than 6 µL/min/mg. It also gave a microsomal CLint [4] of less than 6 µL/min/mg, a microsomal CLint [5] of less than 6 µL/min/mg and a clearance (Rattus norvegicus) of 200 mL/min/kg. The microsomal CLint [6] was less than 6 µL/min/mg, the microsomal CLint [7] was greater than 280 µL/min/mg and the microsomal CLint [8] was 17 µL/min/mg. The microsomal CLint [9] was less than 6 µL/min/mg, the microsomal CLint [10] was less than 6 µL/min/mg and the clearance (Mus musculus [11]) was 10 mL/min/kg. For the same compound, the microsomal CLint [12] was less than 6 µL/min/mg, the clearance (Canis familiaris) was 15 mL/min/kg and the bioavailability [13] was 31%. It also gave an ED50 (Mus musculus [14]) of 1.16 µmol/kg, a bioavailability [15] of 42% and a microsomal CLint [16] of less than 6 µL/min/mg. It also gave a microsomal CLint [17] of less than 6 µL/min/mg, a microsomal CLint [18] of less than 6 µL/min/mg and a microsomal CLint [19] greater than 280 µL/min/mg. The microsomal CLint [20] was 12 µL/min/mg, the microsomal CLint [21] was less than 6 µL/min/mg and the Ki (Cannabinoid receptor 1 [22]) was 4.37 nM. The IC50 (Cannabinoid receptor 1 [23]) was 5.13 nM and the Ki (Cannabinoid receptor 2) was greater than 10000 nM.
`COc1ccc(OC(F)(F)F)cc1Cn1c(C(=O)NCC(C)(C)CO)cc2cc(C#N)ccc21` showed a microsomal CLint [1] of 45 µL/min/mg, a bioavailability [2] of 8% and a microsomal CLint [3] of less than 6 µL/min/mg. The microsomal CLint [4] was less than 6 µL/min/mg, the microsomal CLint [5] was less than 6 µL/min/mg and the clearance (Rattus norvegicus) was 104 mL/min/kg. For the same compound, the microsomal CLint [6] was less than 6 µL/min/mg, the microsomal CLint [7] was 69 µL/min/mg and the microsomal CLint [8] was less than 6 µL/min/mg. For the same compound, the microsomal CLint [9] was 68 µL/min/mg, the microsomal CLint [10] was less than 6 µL/min/mg and the clearance (Mus musculus [11]) was 17 mL/min/kg. It also gave a microsomal CLint [12] of less than 6 µL/min/mg, a clearance (Canis familiaris) of 7 mL/min/kg and a bioavailability [13] of 30%. It also gave an ED50 (Mus musculus [14]) of 0.88 µmol/kg, a bioavailability [15] of 67% and a microsomal CLint [16] of less than 6 µL/min/mg. For the same compound, the microsomal CLint [17] was 7 µL/min/mg, the microsomal CLint [18] was 31 µL/min/mg and the microsomal CLint [19] was 191 µL/min/mg. The microsomal CLint [20] was 69 µL/min/mg, the microsomal CLint [21] was less than 6 µL/min/mg and the Ki (Cannabinoid receptor 1 [22]) was 0.398 nM. The IC50 (Cannabinoid receptor 1 [23]) was 1.17 nM and the Ki (Cannabinoid receptor 2) was greater than 10000 nM.
Work on `O=C(c1ccc(OCCN2CCCCC2)cc1)c1c(-c2ccc(O)cc2)sc2cc(O)ccc12` [RALOXIFENE] yielded a microsomal CLint [1] of 66 µL/min/mg, a bioavailability (clinical) of 2% and a bioavailability [2] of 4%. The microsomal CLint [3] was less than 6 µL/min/mg, the clearance (Homo sapiens) was 21 mL/min/kg and the microsomal CLint [4] was 5 µL/min/mg. The microsomal CLint [5] was less than 6 µL/min/mg, the clearance (Rattus norvegicus) was 58 mL/min/kg and the microsomal CLint [6] was 22 µL/min/mg. It also gave a microsomal CLint [7] of 79 µL/min/mg, a microsomal CLint [8] of 178 µL/min/mg and a microsomal CLint [9] of 346 µL/min/mg. The microsomal CLint [10] was less than 6 µL/min/mg, the clearance (Mus musculus [11]) was 108 mL/min/kg and the microsomal CLint [12] was less than 6 µL/min/mg. It also gave a clearance (Canis familiaris) of 40 mL/min/kg, a bioavailability [13] of 10% and a bioavailability [15] of 5%. The microsomal CLint [16] was 34 µL/min/mg, the microsomal CLint [17] was 26 µL/min/mg and the microsomal CLint [18] was 24 µL/min/mg. For the same compound, the microsomal CLint [19] was 11 µL/min/mg, the microsomal CLint [20] was 79 µL/min/mg and the microsomal CLint [21] was less than 6 µL/min/mg.
